TRPC6 activator: mouse TRPC6 channel activators, primary screen, cell-based, HEK293, membrane potential dye; Short transient receptor potential channel 6 (Mus musculus), Q61143; HEK293-TRPC6 membrane potential dye fluorescence; hits give high values; B-score at 10 µM; 310,000 compounds, 0.13% hits; AID 2550, 2010;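 active = B-score of the integrated fluorescence ratio above library mean plus 3 SD, and starting fluorescence ratio within library mean plus 5 SD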;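 note: higher score means more depolarization so channel activation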
Target sequence (Q61143 whole entry, looked up): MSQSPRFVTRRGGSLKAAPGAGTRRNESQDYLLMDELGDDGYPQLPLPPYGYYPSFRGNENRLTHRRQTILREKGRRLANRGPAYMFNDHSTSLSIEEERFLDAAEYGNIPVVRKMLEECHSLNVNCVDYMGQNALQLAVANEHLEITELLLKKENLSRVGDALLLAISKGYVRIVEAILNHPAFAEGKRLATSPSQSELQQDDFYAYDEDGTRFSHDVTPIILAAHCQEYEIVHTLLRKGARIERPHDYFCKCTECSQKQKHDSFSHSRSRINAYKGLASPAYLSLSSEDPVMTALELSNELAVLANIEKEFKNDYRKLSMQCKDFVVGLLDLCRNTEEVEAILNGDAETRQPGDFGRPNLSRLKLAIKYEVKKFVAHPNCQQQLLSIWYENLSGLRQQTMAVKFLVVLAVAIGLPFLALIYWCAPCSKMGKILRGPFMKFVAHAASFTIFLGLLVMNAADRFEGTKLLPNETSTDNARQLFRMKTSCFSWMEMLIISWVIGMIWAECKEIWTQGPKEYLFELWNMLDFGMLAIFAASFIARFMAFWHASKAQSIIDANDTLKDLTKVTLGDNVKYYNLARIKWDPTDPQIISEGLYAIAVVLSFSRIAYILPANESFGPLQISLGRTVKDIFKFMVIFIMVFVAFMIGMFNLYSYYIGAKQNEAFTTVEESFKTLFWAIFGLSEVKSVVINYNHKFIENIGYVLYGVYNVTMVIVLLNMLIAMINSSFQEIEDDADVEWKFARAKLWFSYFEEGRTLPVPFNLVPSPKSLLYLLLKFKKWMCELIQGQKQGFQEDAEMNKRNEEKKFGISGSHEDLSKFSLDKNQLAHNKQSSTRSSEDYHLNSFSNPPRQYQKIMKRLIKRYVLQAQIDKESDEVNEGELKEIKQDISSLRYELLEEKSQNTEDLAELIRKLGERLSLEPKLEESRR
TRPC4 potent: positive allosteric modulators of TRPC4, primary screen, cell-based, mouse TRPC4beta, HEK293 mu-opioid, Fluo-4 calcium; Short transient receptor potential channel 4 (Mus musculus), Q9QUQ5; DAMGO EC20, Fluo-4 Ca2+ flux; hits give high values; B-score at 10 µM; 310,000 compounds, 0.42% hits; AID 2227, 2009;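 active = B-score of calcium response area above 5 SD of library B-scores, with initial fluorescence ratio within 5 SD of library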;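 note: B-score of integrated fluorescence ratio over time as area under calcium response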
TRPC4 agonist: activators of mouse TRPC4 channel, primary screen, Fluo4 calcium, HEK293 TRPC4beta/mu-opioid cells. Short transient receptor potential channel 4 (Mus musculus), Q9QUQ5. Fluo4 calcium fluorescence; hits give high values. B-score at 10 µM. 310,000 compounds, 0.49% hits. AID 2237, 2010;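 active = B-score above 5 SD of library B-scores, and initial fluorescence ratio not above library mean plus 5 SD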;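 note: positive B-score marks a calcium rise read as TRPC4 activation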
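Technique: kinetic Fluo4 calcium fluorescence; Test system: TRPC4beta and mu-opioid receptor HEK293 stable cells; Measure: B-scored integrated calcium fluorescence ratio; Benchmarks: low control buffer alone, high control maximal DAMGO; Schedule: 45 min room-temperature Fluo4 loading, 110 s read.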
TRPC6 inh: mouse TRPC6 channel inhibitors, primary screen, cell-based, HEK293, membrane potential dye | B-score at 10 µM | Short transient receptor potential channel 6 (Mus musculus), Q61143 | ACh-evoked depolarization; hits give low values | AID 2553, 2010 | 310,000 compounds, 1.1% hits;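 active = B-score under library mean minus 3 SD, initial fluorescence not abnormally high, positive integrated signal ratio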;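 note: B-score derived from integrated fluorescence ratio over the kinetic read; more negative B-score means stronger inhibition of depolarization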
TRPC4 inh: inhibitors of mouse TRPC4 channel, primary screen, Fluo4 calcium, HEK293 TRPC4beta/mu-opioid cells; AID 2247, 2010; Short transient receptor potential channel 4 (Mus musculus), Q9QUQ5; DAMGO-evoked Fluo4 calcium flux; hits give low values; B-score at 10 µM; 300,000 compounds, 0.39% hits;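 active = B-score over 3 SD under the library average, no early fluorescence shift, positive overall ratio signal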
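Assay system: HEK293 cells with stable TRPC4beta plus mu-opioid receptor expression. Dosing: single dose. Measured by: Fluo4 Ca2+ flux fluorescence. Also added: DAMGO in two steps, submaximal then maximal. Read-out: B score from integrated Fluo4 fluorescence ratio.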
TRPC4 sel inh 2: mouse TRPC4 off-target activity of TRPC6 inhibitors, second screen | shares compounds with TRPC6 inh | HEK293 TRPC4/MOR, membrane potential dye fluorescence; channel activated by saturating DAMGO dose | inhibition, % at 10 µM | 920 compounds, 42% hits | AID 2776;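 active = compounds whose fluorescence signal differed from control wells by over 3 SD, either direction, in both duplicate plates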
TRPC4 spec: mouse TRPC4 modulation by TRPC6 hits, confirmation, selectivity assay for TRPC6 inhibitor project, cell-based, HEK293 TRPC4/mu-opioid, membrane potential dye; shares compounds with TRPC6 inh; membrane potential fluorescence; activity change, negative = inhibition, % at 10 µM; 920 compounds, 61% hits;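 active = rise or fall in signal beyond 3 SD of buffer-only wells in both replicate plates, either sign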;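 note: integrated kinetic ratio of fluorescence range over baseline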
HEK293 MPD ctr 2-1: nonspecific membrane potential effects, parental HEK293, confirmation, counter-screen for TRPC6 inhibitor project, cell-based, second counter screen; shares compounds with TRPC6 inh; parental HEK293 membrane potential dye fluorescence; maximal acetylcholine challenge after compound addition; signal change vs control, % at 10 µM; 920 compounds, 31% hits;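 active = membrane potential signal moving either way by over 3 SD of the maximum-effect control, in both duplicate plates, meaning non-specific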
HEK293 MPD ctr-1: membrane potential modulation in parental HEK293, confirmation, counter-screen for TRPC6 inhibitor project, cell-based; 920 compounds, 60% hits; shares compounds with TRPC6 inh; membrane potential signal change, % at 10 µM; parental HEK293 membrane potential dye fluorescence; AID 2780, 2010;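 active = membrane potential signal shifting up or down by more than 3 SD of buffer-only wells, on both duplicate plates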
HEK293 MPD ctr-2: parental HEK293 membrane potential modulation, confirmation, counter-screen for TRPC6 modulator project, cell-based; membrane potential signal change, % at 10 µM; 2,400 compounds, 51% hits; membrane potential dye fluorescence; shares compounds with TRPC6 inh; AID 488924, 2010;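 active = membrane potential signal moves up or down beyond 5 SD from buffer-only wells, on both duplicate plates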
HEK293 MPD ctr 2-2: second check of TRPC6 modulator effects in parental HEK293 cells | AID 488926 | inhibition, % at 10 µM | 2,400 compounds, 14% hits | shares compounds with TRPC6 inh | membrane potential dye fluorescence; after compound, maximal acetylcholine stimulation;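 active = membrane potential signal drops by more than 5 SD from the mean control signal, in both duplicate plates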;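 note: plate controls were acetylcholine ECmax control wells for no effect and buffer only wells for full effect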
TRPC4/MOR mod: TRPC4 modulation by TRPC6 hit compounds, confirmation, selectivity assay for TRPC6 modulator project, cell-based, HEK293 TRPC4/mu-opioid, membrane potential dye, mouse; 2,400 compounds, 69% hits; percent change from control (negative = decrease, positive = increase), % at 10 µM; membrane potential fluorescence; shares compounds with TRPC6 inh;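 active = membrane potential signal moved up or down beyond 5 SD of buffer control wells, in both duplicate plates, actives on both sides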;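 note: plate controls were assay buffer wells for no effect and DAMGO maximal-effect wells for full effect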
TRPC4/MOR inh 2: mouse TRPC4 off-target activity of TRPC6 modulators, second screen | 2,400 compounds, 55% hits | shares compounds with TRPC6 inh | HEK293 TRPC4/mu-opioid, membrane potential dye fluorescence; stimulated with maximal-effect DAMGO | inhibition, % at 10 µM | AID 488928;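 active = drop in membrane potential signal beyond 5 SD of the control wells in both duplicate plates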;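 note: TRPC4 counter screen for TRPC6 hits run under conditions tuned for TRPC6 not TRPC4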
TRPC6 block conf: mouse TRPC6 channel inhibitors, confirmation, HEK293 cells, membrane potential dye, duplicate; shares compounds with TRPC6 inh; ACh-evoked depolarization; inhibition, % at 10 µM; 3,300 compounds, 43% hits; AID 488960, 2010;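 active = fluorescence ratio falls more than 5 SD below the full-stimulation control mean, in both duplicate runs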;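 note: integrated fluorescence ratio of peak minus minimum over baseline after agonist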
TRPC6 act confirm: mouse TRPC6 channel activators, confirmation, HEK293 cells, membrane potential dye, duplicate | HEK293-TRPC6 membrane potential dye fluorescence, FDSS | AID 488961, 2010 | activation, % at 10 µM | 2,800 compounds, 11% hits | shares compounds with TRPC6 inh;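 active = ratio signal rise beyond 5 SD above unstimulated control wells' mean, seen in both duplicate runs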;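 note: plate controls were buffer EC0 wells for no effect and acetylcholine ECmax response for full effect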
* = called active by the depositor. Only some compounds are listed: those with a hit (about 2.3% of all), similar ones and a draw of the others.

Screening Cc1cccn2c(=O)c3cc(C#N)c(=N)n(Cc4ccncc4)c3nc12 returned TRPC6 activator inactive, TRPC4 potent inactive, TRPC4 agonist inactive, TRPC6 inh -5.65*, TRPC4 inh inactive, HEK293 MPD ctr-2 -167.5%*, HEK293 MPD ctr 2-2 inactive, TRPC4/MOR mod -29.5%*, TRPC4/MOR inh 2 inactive, TRPC6 block conf inactive and TRPC6 act confirm inactive.
CCC1=[N+](C)c2cccc3cccc(c23)N1C was read as TRPC6 activator inactive, TRPC4 potent inactive, TRPC4 agonist inactive, TRPC6 inh -5.98*, TRPC4 inh inactive, HEK293 MPD ctr-2 -343.5%*, HEK293 MPD ctr 2-2 inactive, TRPC4/MOR mod -52.5%*, TRPC4/MOR inh 2 47.0%*, TRPC6 block conf 42.5%* and TRPC6 act confirm inactive.
COc1cccc(CN2CC(C(=O)N(C)CC3CCOCC3)CCC2=O)c1 (stereo unspecified) was read as TRPC6 activator inactive, TRPC4 potent inactive, TRPC4 agonist inactive, TRPC6 inh inactive and TRPC4 inh inactive.
`COc1ccccc1N(CC(=O)NC1CCCCC1)S(C)(=O)=O` gave TRPC6 activator inactive, TRPC4 potent inactive, TRPC4 agonist inactive, TRPC6 inh inactive and TRPC4 inh inactive.
Screening O=C1c2ccccc2C(=O)c2c1ccc(C(=O)N1CCCCC1)c2NCCO returned TRPC6 activator inactive, TRPC4 potent inactive, TRPC4 agonist inactive, TRPC6 inh inactive and TRPC4 inh inactive.
Screening CC(C)Oc1cccc(C(=O)NC(=S)Nc2ccc(N3CCN(C)CC3)cc2)c1 returned TRPC6 activator inactive, TRPC4 potent 16*, TRPC4 agonist inactive, TRPC6 inh -6.3*, TRPC4 inh inactive, HEK293 MPD ctr-2 inactive, HEK293 MPD ctr 2-2 inactive, TRPC4/MOR mod inactive, TRPC4/MOR inh 2 61.5%*, TRPC6 block conf 42.5%* and TRPC6 act confirm inactive.
`CCOC(=O)c1cccc(NC(=O)CC2Oc3ccccc3NC2=O)c1` (stereo unspecified) gave TRPC6 activator inactive, TRPC4 potent inactive, TRPC4 agonist inactive, TRPC6 inh -6.03*, TRPC4 inh inactive, HEK293 MPD ctr-2 inactive, HEK293 MPD ctr 2-2 inactive, TRPC4/MOR mod inactive, TRPC4/MOR inh 2 inactive, TRPC6 block conf inactive and TRPC6 act confirm inactive.
Screening COc1ccc(/C=N/Nc2nc(N3CCCC3)nc(N3CCCC3)n2)cc1O returned TRPC6 activator inactive, TRPC4 potent inactive, TRPC4 agonist inactive, TRPC6 inh -5.5*, TRPC4 inh inactive, HEK293 MPD ctr-2 inactive, HEK293 MPD ctr 2-2 inactive, TRPC4/MOR mod inactive, TRPC4/MOR inh 2 inactive, TRPC6 block conf inactive and TRPC6 act confirm inactive.
CC1CCCCN1CC(=O)Nc1ccc(N2CCCCCC2)cc1 (stereo unspecified) was read as TRPC6 activator inactive, TRPC4 potent inactive, TRPC4 agonist inactive, TRPC6 inh -5.41*, TRPC4 inh inactive, HEK293 MPD ctr-2 inactive, HEK293 MPD ctr 2-2 inactive, TRPC4/MOR mod -11.5%*, TRPC4/MOR inh 2 32.0%*, TRPC6 block conf 40.0%* and TRPC6 act confirm inactive.
CCC(C(=O)N1CCOCC1)n1nc(C)c2c(C)n(-c3ccccc3)nc2c1=O (stereo unspecified) was read as TRPC6 activator inactive, TRPC4 potent inactive, TRPC4 agonist inactive, TRPC6 inh inactive and TRPC4 inh inactive.
For CN1CCN(c2nc(-c3ccccc3)c3cc(Cl)ccc3n2)CC1 the results were TRPC6 activator inactive, TRPC4 potent inactive, TRPC4 agonist inactive, TRPC6 inh inactive and TRPC4 inh inactive.
`COc1ccc(C(=O)CN2CCN(c3cc(C)nc4ccccc34)CC2)cc1` gave TRPC6 activator inactive, TRPC4 potent inactive, TRPC4 agonist inactive, TRPC6 inh inactive and TRPC4 inh inactive.

High-throughput results (PubChem BioAssay)
